Experimental data from ChEMBL document CHEMBL2046305, “Discovery of selective menaquinone biosynthesis inhibitors against Mycobacterium tuberculosis” (J Med Chem, 2012).
In brackets after ≈: the same amount, converted by molar mass. Activity calls are given as the source filed them. The calls are words filed in the database; no cut-off is given here.

Tests used:
[1] = system: Mycobacterium tuberculosis; test: Inhibition of Mycobacterium tuberculosis MenA using [3H]farnesyl and DHNA as substrate at 100 uM after 2 hrs
Procedure, shortened: (§1)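 Membrane fraction from mid-log cultures in 7H9/OADC, washed in saline, sonicated in MOPS pH 8/sucrose/MgCl2/2-mercaptoethanol buffer, spun 15,000 g then 200,000 g; the fraction was the enzyme source. DHNA (500 μM stock), MgCl2, 0.1% CHAPS, Tris pH 8, farnesyl diphosphate (200 μM stock) and inhibitor, 2 h at 37 °C. Quenched with 0.1 M AcOH/MeOH, extracted with hexanes, DMMK measured.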

Escherichia coli [2] = test: Growth inhibition of Escherichia coli Seattle ATCC 25922 at 5 to 10 ug/ml by microplate alamar blue assay; assay type: functional, organism-based
Staphylococcus aureus [3] = test: Inhibition of Staphylococcus aureus MenA using [3H]farnesyl and DHNA as substrate at 100 uM after 2 hrs; procedure, shortened: as §1
[4] = Inhibition of Mycobacterium tuberculosis MenA using [3H]farnesyl and DHNA as substrate after 2 hrs; procedure, shortened: as §1
[5] = system: Mycobacterium tuberculosis; test: Antibacterial activity against Mycobacterium tuberculosis H37Rv ATCC 27294 by microplate alamar blue assay; assay type: functional
Procedure, shortened: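 Colorimetric microplate assay run under aerobic conditions; growth scored by the colour change of resazurin. Compounds showing at least 90% inhibition in a preliminary screen were retested at lower concentrations to give the MIC.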

[6] = system: Mycobacterium tuberculosis; test: Antibacterial activity against non-replicating Mycobacterium tuberculosis H37Rv ATCC 27294 by low oxygen recovery assay; assay type: functional
Staphylococcus aureus [7] = test: Antibacterial activity against Staphylococcus aureus Seattle 1945 ATCC 25923 by agar plate diffusion method; assay type: functional
Escherichia coli [8] = test: Growth inhibition of Escherichia coli Seattle ATCC 25922 at 5 to 10 ug/ml by microplate alamar blue assay in presence of 50 uM VK2; assay type: functional, organism-based
Procedure, shortened: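 E. coli grown with inhibitor under anaerobic conditions; rescue tested by supplementing with menaquinone (VK2, 50 μM).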

SMILES	inhibition [1]	growth inhibition (GI) (Escherichia coli [2])	inhibition (Staphylococcus aureus [3])	IC50 [4]	MIC [5]	MIC [6]	MIC (Staphylococcus aureus [7])	growth inhibition (GI) (Escherichia coli [8])
CCCC[C@H](O)CN1CCC(COc2cccc(C(=O)c3ccc(Cl)cc3)c2)CC1	Active	Active	inactive	7.5 µM	12.5 µg/mL (≈ 29.1 µM)	5.59 µg/mL (≈ 13 µM)	> 60 µg/mL	inactive
CCCCCCC[C@@H](O)c1cccc(CN2CCC(COc3cccc(/C(=N\OC)c4ccc(Cl)cc4)c3)CC2)c1	Active	Active	inactive	15 µM	6.25 µg/mL (≈ 10.8 µM)	1.43 µg/mL (≈ 2.48 µM)	> 60 µg/mL	inactive
CCCCCCC[C@@H](OC(N)=O)c1cccc(CN2CCC(COc3cccc(C(=O)c4ccc(Cl)cc4)c3)CC2)c1	Active	Active	inactive	15 µM	12.5 µg/mL (≈ 21.1 µM)	4.93 µg/mL (≈ 8.34 µM)	> 60 µg/mL	inactive
CCCCCC[C@@H](CN1CCC(COc2cccc(C(=O)c3ccc(Cl)cc3)c2)CC1)OC(N)=O	Active	Active	inactive	9 µM	12.5 µg/mL (≈ 24.9 µM)	2.94 µg/mL (≈ 5.87 µM)	> 60 µg/mL	inactive
CCCCCCC[C@H](OC(N)=O)c1cccc(CN2CCC(COc3ccc(C(=O)c4ccc(Cl)cc4)c(Cl)c3)CC2)c1	Active	Active	inactive	20 µM	12.5 µg/mL (≈ 20 µM)	2.93 µg/mL (≈ 4.68 µM)	> 60 µg/mL	inactive
CCCCCCC[C@@H](O)c1cccc(CN2CCC(COc3cccc(C(=O)c4ccc(Cl)cc4)c3)CC2)c1	Active	Active	inactive	20 µM	12.5 µg/mL (≈ 22.8 µM)	1.46 µg/mL (≈ 2.66 µM)	> 60 µg/mL	inactive
COc1ccc(CCN[C@@H](CO)c2cccc(COc3cccc(C(=O)c4ccc(Cl)cc4)c3)c2)cc1	Active	Active	inactive	14 µM	12.5 µg/mL (≈ 24.2 µM)	3 µg/mL (≈ 5.81 µM)	> 60 µg/mL	inactive
NNC(=O)c1ccncc1 [ISONIAZID]					0.03 µg/mL (≈ 0.219 µM)	> 128 µg/mL		
CCCCCCC[C@H](OC(N)=O)c1cccc(CN2CCC(COc3cccc(C(=O)c4ccc(Cl)cc4)c3)CC2)c1	Active	Active	inactive	20 µM	12.5 µg/mL (≈ 21.1 µM)	4.93 µg/mL (≈ 8.34 µM)	> 60 µg/mL	inactive
CCCCCC[C@@H](O)CN1CCC(COc2cccc(C(=O)c3ccc(Cl)cc3)c2)CC1	Active	Active	inactive	9 µM	6.2 µg/mL (≈ 13.5 µM)	5.59 µg/mL (≈ 12.2 µM)	> 60 µg/mL	inactive
COc1ccc(CCN[C@H](CO)c2cccc(COc3cccc(C(=O)c4ccc(Cl)cc4)c3)c2)cc1	Active	Active	inactive	17 µM	12.5 µg/mL (≈ 24.2 µM)	3 µg/mL (≈ 5.81 µM)	> 60 µg/mL	inactive
CCCCCCC[C@H](O)c1cccc(CN2CCC(COc3ccc(C(=O)c4ccc(Cl)cc4)c(Cl)c3)CC2)c1	Active	Active	inactive	15 µM	12.5 µg/mL (≈ 21.5 µM)	1.88 µg/mL (≈ 3.23 µM)	> 60 µg/mL	inactive
CCCC[C@H](O)CN1CCC(COc2ccc(C(=O)c3ccc(Cl)cc3)c(Cl)c2)CC1	Active	Active	inactive	4.5 µM	1.5 µg/mL (≈ 3.23 µM)	1.43 µg/mL (≈ 3.08 µM)	> 60 µg/mL	inactive
CCCCCCC[C@@H](O)c1cccc(CN2CCC(COc3ccc(/C(=N\OC)c4ccc(Cl)cc4)c(Cl)c3)CC2)c1	Active	Active	inactive	15 µM	12.5 µg/mL (≈ 20.4 µM)	5.54 µg/mL (≈ 9.06 µM)	> 60 µg/mL	inactive
CCCC[C@@H](O)CN1CCC(COc2ccc(C(=O)c3ccc(Cl)cc3)c(Cl)c2)CC1	Active	Active	inactive	7.5 µM	6.25 µg/mL (≈ 13.5 µM)	2.85 µg/mL (≈ 6.14 µM)	> 60 µg/mL	inactive
CCCCCCC[C@H](O)c1cccc(CN2CCC(COc3cccc(C(=O)c4ccc(Cl)cc4)c3)CC2)c1	Active	Active	inactive	25 µM	12.5 µg/mL (≈ 22.8 µM)	1.88 µg/mL (≈ 3.43 µM)	> 60 µg/mL	inactive
CCCCCC[C@@H](CN1CCC(COc2ccc(/C(=N\OC)c3ccc(Cl)cc3)c(Cl)c2)CC1)OC(N)=O	Active	Active	inactive	1.5 µM	1.5 µg/mL (≈ 2.66 µM)	1.4 µg/mL (≈ 2.48 µM)	> 60 µg/mL	inactive
CCCCCC[C@H](O)CN1CCC(COc2ccc(C(=O)c3ccc(Cl)cc3)c(Cl)c2)CC1	Active	Active	inactive	3.5 µM	1.5 µg/mL (≈ 3.05 µM)	1.43 µg/mL (≈ 2.9 µM)	> 60 µg/mL	inactive
CCCCCCC[C@@H](OC(N)=O)c1cccc(CN2CCC(COc3ccc(C(=O)c4ccc(Cl)cc4)c(Cl)c3)CC2)c1	Active	Active	inactive	20 µM	12.5 µg/mL (≈ 20 µM)	4.93 µg/mL (≈ 7.88 µM)	> 60 µg/mL	inactive
CCCCCC[C@@H](O)CN1CCC(COc2ccc(C(=O)c3ccc(Cl)cc3)c(Cl)c2)CC1	Active	Active	inactive	9.5 µM	6.25 µg/mL (≈ 12.7 µM)	5.2 µg/mL (≈ 10.6 µM)	> 60 µg/mL	inactive
CCCCC(CN1CCC(COc2ccc(C(=O)c3ccc(Cl)cc3)c(Cl)c2)CC1)OC(N)=O (racemic)	Active	Active	inactive	7.5 µM	3.25 µg/mL (≈ 6.4 µM)	2.83 µg/mL (≈ 5.58 µM)	> 60 µg/mL	inactive
CO[C@H]1/C=C/O[C@@]2(C)Oc3c(C)c(O)c4c(O)c(c(/C=N/N5CCN(C)CC5)c(O)c4c3C2=O)NC(=O)/C(C)=C\C=C\[C@H](C)[C@H](O)[C@@H](C)[C@@H](O)[C@@H](C)[C@H](OC(C)=O)[C@@H]1C [RIFAMPIN]					0.07 µg/mL (≈ 0.0851 µM)			
